Data from ChEMBL document CHEMBL4265879, “Novel, potent, selective and brain penetrant vasopressin 1b receptor antagonists” (Bioorg Med Chem Lett, 2018).

Key:
Homo sapiens [1] = species on record: Homo sapiens; assay: Selectivity index, ratio of Ki for human oxytocin receptor to Ki for human vasopressin V1b receptor
Method in brief: (§1)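 Selectivity was calculated from human receptor Ki values as Ki hOT/Ki hV1b or Ki hV1a/Ki hV1b. Each Ki is the mean of at least two experiments (MSR 2.8).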

Homo sapiens [2] = species on record: Homo sapiens; assay: Selectivity index, ratio of Ki for human vasopressin V1a receptor to Ki for human vasopressin V1b receptor; method in brief: as §1
[3] = Intrinsic clearance in human liver microsomes; type: ADME, microsome; settings: read-out: CLH
Method in brief: (§2)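 Intrinsic clearance was measured in human and rat liver microsomes, in µL/min/mg. Values are means of at least two experiments.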

[4] = Intrinsic clearance in rat liver microsomes; type: ADME, microsome; settings: read-out: CLH; method in brief: as §2
Vasopressin V1b receptor = target: T1, Vasopressin V1b receptor (Homo sapiens, UniProt P47901); assay: Displacement of [3H]AVP from human vasopressin V1b receptor expressed in CHO cell membranes after 60 mins by TopCount microplate scintillation counting method
T1 sequence (P47901 whole entry): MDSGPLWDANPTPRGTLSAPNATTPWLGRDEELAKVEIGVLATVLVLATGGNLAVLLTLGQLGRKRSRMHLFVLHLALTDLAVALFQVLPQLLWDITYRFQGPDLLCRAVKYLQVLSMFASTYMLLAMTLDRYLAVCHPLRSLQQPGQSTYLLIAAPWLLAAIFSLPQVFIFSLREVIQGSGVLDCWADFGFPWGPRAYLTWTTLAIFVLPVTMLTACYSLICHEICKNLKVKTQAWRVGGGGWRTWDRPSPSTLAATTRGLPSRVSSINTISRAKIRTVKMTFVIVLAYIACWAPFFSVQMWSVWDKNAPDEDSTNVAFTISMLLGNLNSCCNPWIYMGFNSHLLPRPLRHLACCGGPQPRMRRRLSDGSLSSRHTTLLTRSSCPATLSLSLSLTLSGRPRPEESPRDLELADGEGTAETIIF

Cytochrome P450 3A4 = Cytochrome P450 3A4 (Homo sapiens, UniProt P08684); assay: Inhibition of CYP3A4 in human liver microsomes in presence of NADPH and Luciferin BE 50; type: ADME
Cytochrome P450 3A4, sequence (P08684 whole entry): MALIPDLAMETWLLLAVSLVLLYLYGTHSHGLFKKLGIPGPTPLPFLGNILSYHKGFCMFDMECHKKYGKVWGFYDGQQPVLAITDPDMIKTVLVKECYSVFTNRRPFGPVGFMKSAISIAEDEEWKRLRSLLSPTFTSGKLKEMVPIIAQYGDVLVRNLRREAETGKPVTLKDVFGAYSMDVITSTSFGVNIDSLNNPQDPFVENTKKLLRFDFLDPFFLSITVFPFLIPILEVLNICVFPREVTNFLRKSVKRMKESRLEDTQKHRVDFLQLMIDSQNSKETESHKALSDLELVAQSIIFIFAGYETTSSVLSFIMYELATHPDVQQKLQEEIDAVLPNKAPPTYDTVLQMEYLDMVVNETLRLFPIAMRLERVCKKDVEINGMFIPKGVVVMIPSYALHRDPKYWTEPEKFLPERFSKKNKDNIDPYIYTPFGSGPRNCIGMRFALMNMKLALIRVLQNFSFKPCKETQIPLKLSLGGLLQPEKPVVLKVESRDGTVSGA
Method in brief: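 CYP3A4 inhibition by co-incubation in human liver microsomes with NADPH and luciferin-BE substrate, with 0.03 mg/mL noted. Result expressed as IC50.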

[5] = Elimination half life in rat at 2 mg/kg, iv; type: ADME, organism-based; settings: in vivo, read-out: beta t1/2 (converted)
Method in brief: (§3)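 Rat PK after a 2 mg/kg intravenous dose. Plasma clearance (L/h/kg), terminal half-life (h) and steady-state volume of distribution (L/kg) were derived.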

[6] = Volume of distribution at steady state in rat at 2 mg/kg, iv; type: ADME, organism-based; settings: in vivo, read-out: Vdss; method in brief: as §3
[7] = Clearance in rat plasma at 2 mg/kg, iv; type: ADME, organism-based; method in brief: as §3
[8] = Oral bioavailability in rat at 10 mg/kg; type: ADME, organism-based; settings: in vivo
Method in brief: (§4)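 Rat oral dosing, at 10 or 5 mg/kg depending on compound. Oral bioavailability (%) was calculated.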

[9] = Ratio of AUC in rat brain to plasma at 10 mg/kg, ip measured after 8 hrs; type: ADME, organism-based; settings: read-out: Ratio AUC
Method in brief: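 Rats were dosed 10 mg/kg intraperitoneally. Brain and plasma AUC were taken over an 8 h period, and the brain:plasma ratio was calculated from them.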

[10] = Oral bioavailability in rat at 5 mg/kg; type: ADME, organism-based; settings: in vivo; method in brief: as §4
Rattus norvegicus [11] = assay: Antidepressant like activity in Sprague-Dawley rat assessed as swimming time at 3 mg/kg, ip administered at 24, 4 and 0.5 hrs prior to test by forced swimming test; type: functional
Method in brief: (§5)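 Rat forced swim test. Drug given intraperitoneally at 3 mg/kg, dosed 24, 4 and 0.5 h before testing. Floating, swimming and climbing times were scored. Nomifensine served as positive control. Data reported as mean ± SEM.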

Rattus norvegicus [12] = assay: Antidepressant like activity in Sprague-Dawley rat assessed as floating time at 3 mg/kg, ip administered at 24, 4 and 0.5 hrs prior to test by forced swimming test; type: functional; method in brief: as §5
Rattus norvegicus [13] = assay: Antidepressant like activity in Sprague-Dawley rat assessed as climbing time at 3 mg/kg, ip administered at 24, 4 and 0.5 hrs prior to test by forced swimming test; type: functional; method in brief: as §5

Compound | Ratio Ki (Homo sapiens [1]) | Ratio Ki (Homo sapiens [2]) | microsomal CLint [3] | microsomal CLint [4] | Ki (Vasopressin V1b receptor) | further results
CCOc1nc(Cl)ccc1C1(N2CCN(c3ccnc(C)c3)CC2)C(=O)N(S(=O)(=O)c2ccc(OC)cn2)c2ccc(C#N)cc21 (single isomer, unassigned; (+)) [listing 1 of 2 here] | 65 | 78 |  |  |  | 
CCOc1nc(Cl)ccc1C1(N2CCN(c3ccnc(C)c3)CC2)C(=O)N(S(=O)(=O)c2ccc(OC)cn2)c2ccc(C#N)cc21 (racemic) [listing 1 of 2 here] | 69 | 125 |  |  |  | 
CCOc1ccc(OC)cc1C1(N2CCN(c3ccncc3)CC2)C(=O)N(S(=O)(=O)c2ccc(OC)cc2)c2ccc(C#N)cc21 (stereo not given) | 15 |  | 93 µL/min/mg | 118 µL/min/mg | 32 nM | 
CCOc1ccccc1C1(N2CCN(c3ccncc3)CC2)C(=O)N(S(=O)(=O)c2ccc(OC)cc2OC)c2ccc(C#N)cc21 (stereo not given) |  |  | 43 µL/min/mg | 83 µL/min/mg | 36 nM | 
CCOc1ccc(OC)cc1C1(N2CCN(c3ccncc3)CC2)C(=O)N(S(=O)(=O)c2ccc(OC)c3cccnc23)c2ccc(C#N)cc21 (stereo not given) | 4 | 84 | 33 µL/min/mg | 15 µL/min/mg | 2 nM | 
CCOc1nc(Cl)ccc1C1(N2CCN(c3ccnc(C)c3)CC2)C(=O)N(S(=O)(=O)c2ccc(OC)cn2)c2ccc(C#N)cc21 (racemic) [listing 2 of 2 here] |  |  |  |  | 1.3 nM | IC50 (Cytochrome P450 3A4): 1200 nM
CCOc1ccc(OC)cc1C1(N2CCN(c3ccncc3)CC2)C(=O)N(S(=O)(=O)c2ccc(OC)cc2OC)c2ccc(C#N)cc21 (stereo not given) | 6 | 21 | 23 µL/min/mg | 41 µL/min/mg | 21 nM | half-life [5]: 3.4 h; Vd [6]: 2.9 L/kg; clearance [7]: 11.7 mL/min/kg; bioavailability [8]: 22%; Kp at 8 h [9]: 1.1
COc1ncccc1C1(N2CCN(c3cccnc3)CC2)C(=O)N(S(=O)(=O)c2cccc3cccnc23)c2ccc(Cl)cc21 (stereo not given) | 2 | 0.5 | 554 µL/min/mg | 156 µL/min/mg | 15.2 nM | 
COc1ccc(S(=O)(=O)N2C(=O)C(c3cccnc3OC)(N3CCN(c4cccnc4)C(=O)C3)c3cc(Cl)ccc32)c(OC)c1 (stereo not given) |  | 1 | 196 µL/min/mg | 291 µL/min/mg | 82 nM | 
CCOc1ccc(OC)cc1C1(N2CCN(c3ccncc3)CC2)C(=O)N(S(=O)(=O)c2ccc(F)c3cccnc23)c2ccc(C#N)cc21 (stereo not given) | 21 | 39 | 131 µL/min/mg | 119 µL/min/mg | 9 nM | 
COc1ccc(S(=O)(=O)N2C(=O)C(c3ccccc3OC)(N3CCN(c4cccnc4)CC3)c3cc(Cl)ccc32)c(OC)c1 (stereo not given) | 0.9 | 0.8 | 41 µL/min/mg | 348 µL/min/mg | 18 nM | 
COc1ccc(S(=O)(=O)N2C(=O)C(c3cccnc3OC)(N3CCN(C)C(=O)C3)c3cc(Cl)ccc32)c(OC)c1 (stereo not given) |  |  | 99 µL/min/mg | 113 µL/min/mg | 192 nM | 
COc1ccc(S(=O)(=O)N2C(=O)C(c3cc(OC)ccc3OC)(N3CCN(c4ccncc4)CC3)c3cc(C#N)ccc32)c(OC)c1 (stereo not given) | 2 | 2 | 50 µL/min/mg | 58 µL/min/mg | 13 nM | 
COc1ccc(S(=O)(=O)N2C(=O)C(c3cccnc3OC)(N3CCN(c4cccnc4)CC3)c3cc(Cl)ccc32)c(OC)c1 (stereo not given) |  | 0.1 | 19 µL/min/mg | 84 µL/min/mg | 45 nM | 
COc1ccc(S(=O)(=O)N2C(=O)C(c3cccnc3OC)(N3CCN(C)C(=O)[C@H]3C)c3cc(Cl)ccc32)c(OC)c1 (stereo not given in full) |  | 1 | 51 µL/min/mg | 78 µL/min/mg | 41 nM | 
COc1ccccc1C1(N2CCN(c3cccnc3)CC2)C(=O)N(S(=O)(=O)c2ccccc2OC)c2ccc(Cl)cc21 (stereo not given) |  |  | 93 µL/min/mg | 442 µL/min/mg | 47 nM | 
CCOc1nc(Cl)ccc1C1(N2CCN(c3ccncc3)CC2)C(=O)N(S(=O)(=O)c2ccc(OC)cn2)c2ccc(C#N)cc21 (stereo not given) | 201 | 325 | 39 µL/min/mg | 63 µL/min/mg | 1.1 nM | IC50 (Cytochrome P450 3A4): 100 nM
CCOc1ncccc1C1(N2CCN(c3ccncc3)CC2)C(=O)N(S(=O)(=O)c2ccc(OC)cc2OC)c2ccc(C#N)cc21 (stereo not given) |  |  | 77 µL/min/mg | 168 µL/min/mg | 84 nM | 
COc1ncccc1C1(N2CCN(c3cccnc3)CC2)C(=O)N(S(=O)(=O)c2cccc3cccnc23)c2ccc(C#N)cc21 (stereo not given) | 3 | 0.9 | 326 µL/min/mg | 113 µL/min/mg | 30.2 nM | 
COc1ccc(S(=O)(=O)N2C(=O)C(c3cccnc3OC)(N3CCNC(=O)C3)c3cc(Cl)ccc32)c(OC)c1 (stereo not given) |  |  |  |  | 1340 nM | 
COc1ccccc1C1(N2CCN(c3cccnc3)CC2)C(=O)N(S(=O)(=O)c2cccc3cccnc23)c2ccc(Cl)cc21 (stereo not given) | 10 | 3 | 360 µL/min/mg | 359 µL/min/mg | 8 nM | 
CCOc1nc(Cl)ccc1C1(N2CCN(c3ccnc(C)c3)CC2)C(=O)N(S(=O)(=O)c2ccc(OC)cn2)c2ccc(C#N)cc21 (single isomer, unassigned; (+)) [listing 2 of 2 here] |  |  | 7 µL/min/mg | 22 µL/min/mg | 0.9 nM | half-life [5]: > 6 h; Vd [6]: 12 L/kg; clearance [7]: 15 mL/min/kg; bioavailability [10]: 37%; Kp at 8 h [9]: 1; IC50 (Cytochrome P450 3A4): 2000 nM
COc1ccc(S(=O)(=O)N2C(=O)C(c3ccccc3OC)(N3CCN(c4ccncc4)CC3)c3cc(C#N)ccc32)c(OC)c1 (stereo not given) |  |  | 43 µL/min/mg | 296 µL/min/mg | 58.5 nM | 
CCOc1ccc(OC)cc1C1(N2CCN(c3ccncc3)CC2)C(=O)N(S(=O)(=O)c2ccc(OC)cn2)c2ccc(C#N)cc21 (stereo not given) | 230 | 216 | 45 µL/min/mg | 290 µL/min/mg | 2 nM | 
CCOc1cc(OC)ccc1C1(N2CCN(c3ccncc3)CC2)C(=O)N(S(=O)(=O)c2ccc(OC)cc2OC)c2ccc(C#N)cc21 (stereo not given) | 3 | 34 | 63 µL/min/mg | 34 µL/min/mg | 10 nM | 
COc1ccccc1C1(N2CCN(c3cccnc3)CC2)C(=O)N(S(=O)(=O)c2ccccc2)c2ccc(Cl)cc21 (stereo not given) |  |  |  |  | 233 nM | 
CCOc1nc(Cl)ccc1C1(N2CCN(c3ccncc3)CC2)C(=O)N(S(=O)(=O)c2ccc(OC)cc2OC)c2ccc(C#N)cc21 (stereo not given) |  |  | 23 µL/min/mg |  | 45 nM | 
COc1ccc(S(=O)(=O)N2C(=O)C(c3ccccc3OC)(N3CCN(c4cccnc4)CC3)c3cc(Cl)ccc32)cc1 (stereo not given) |  |  |  |  | 104 nM | 
CCOc1ccc(OC)cc1C1(N2CCN(c3ccncc3)CC2)C(=O)N(S(=O)(=O)c2cccc3cccnc23)c2ccc(C#N)cc21 (stereo not given) | 34 | 79 | 170 µL/min/mg | 210 µL/min/mg | 5 nM | Time (Rattus norvegicus [11]): 12.46 s; half-life [5]: 2.4 h; Vd [6]: 10 L/kg; Time (Rattus norvegicus [12]): 159.15 s; clearance [7]: 46.7 mL/min/kg; bioavailability [8]: 18%; Kp at 8 h [9]: 1.4; Time (Rattus norvegicus [13]): 125.69 s
